Assay results taken from PubChem BioAssay AID651572 (The Scripps Research Institute Molecular Screening Center, 2012).
Several values for one entry are separate records, joined by “and”; a condition that tells them apart may be missing. Equal entries are not always repeated. The whole screen tested about 360,000 compounds, of which about 950 (0.26%) were called active.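 Rule for the calls: active = inhibition above a per-plate limit, mean inhibition of low control wells plus 3 SD (cut at about 25% in these data); inactive = the rest.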 The full list was thinned out, with actives kept by preference. A structure can be active in one record and inactive in another.

Biological target: ADP-ribosylation factor GTPase-activating protein 1 (Rattus norvegicus) (UniProt Q62848)
Assay: inhibitors of rat ARFGAP1 GAP activity, primary screen, biochemical, fluorescence polarization, GDP tracer (AID 651572);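 note: 0% = DMSO wells with enzyme and 100% = wells lacking Arfgap1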
Conditions: Arfgap1-stimulated ARF1 GTP hydrolysis, GDP FP detection; at 16.5 µM; stronger effect = higher value
Method in brief: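 Material – truncated rat Arfgap1 GAP domain · Buffer or medium – HEPES-based buffer, pH 7.5 · Reagent – human ARF1(Δ1-17)-GTP substrate · Dosing – 16.5 µM single point, 1.26% DMSO · Schedule – GTP hydrolysis reaction 2 h at 25 °C · Technique – GDP detection by fluorescence polarization · Benchmarks – No-Arfgap1 wells (100%) versus DMSO full-reaction wells (0%) · Repeats – single replicate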

ADP-ribosylation factor GTPase-activating protein 1 (Rattus norvegicus), sequence (Q62848 1-136 limits assumed): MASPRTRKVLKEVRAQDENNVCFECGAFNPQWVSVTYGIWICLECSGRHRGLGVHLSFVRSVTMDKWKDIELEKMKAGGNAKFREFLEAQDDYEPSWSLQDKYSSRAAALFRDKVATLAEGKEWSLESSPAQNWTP

| Compound | inhibition |
| --- | --- |
| Nc1ccn([C@@H]2O[C@H](C(=O)N[C@H]3CCCCNC3=O)[C@@H](O)[C@H]2O)c(=O)n1 | -7.26% (inactive) |
| CC(C)[C@H]1COCCS(=O)(=O)N1Cc1ccccc1-c1cccc2c1sc1ccccc12 | -9.36% (inactive) |
| CCOC(=O)c1ccc(Nc2cc3ccccc3c(=O)[nH]2)cc1 | 25.9% (active) |
| CCCCCCCCN1C(=O)[C@@H](CC(=O)NCc2ccccc2)C[C@@]2(C(=O)OC)C1=C[C@H](C(C)(C)C)O[C@@H]2C | 1.82% (inactive) |
| COc1ccccc1C(=O)N1O[C@]23C=C[C@]14C[C@@H](O)CC[C@]4(C)C2CC[C@]1(C)[C@@H]([C@H](C)/C=C/[C@H](C)C(C)C)CC[C@H]13 (stereo partly drawn) | -2.43% (inactive) |
| CN(C)C(=O)N1CCN(C(=O)[C@@H](Cc2ccccc2)NC(=O)[C@H]2O[C@@H](n3ccc(N)nc3=O)[C@H](O)[C@@H]2O)CC1 | 5.01% (inactive) |
| COc1ccc(NC(=O)c2ccccc2CC[N+](=O)[O-])cc1 | -2.01% (inactive) |
| C=CCN1C(=O)N(Cc2ccccc2)c2ccccc2S1(=O)=O | -1.51% (inactive) |
| Cc1ccc(N)cc1CN1CCN(c2ncc(Cc3ccccc3)cn2)CC1 | -5.78% (inactive) |
| O=C(NCc1ccccc1)c1ccc(CNc2c(N3CCCC3)c(=O)c2=O)cc1 | -4.58% (inactive) |
| COc1ccccc1-c1ccc([C@@H]2C[C@H]3[C@H](CON3C)CN2S(=O)(=O)c2cc(Cl)cc(Cl)c2)cc1 | 5.63% (inactive) |
| O=C(N[C@H](C(=O)N1CCC[C@H]1C(=O)NCCc1ccccc1Cl)c1ccccc1)c1ccccc1 | 0.74% (inactive) |
| Cc1[nH]nc2c1C(c1ccc(Br)cc1)NC2=O (stereo not drawn) | 2.74% (inactive) |
| COC(=O)[C@]12C[C@H](CC(=O)NCCCCc3ccccc3)C(=O)N(Cc3ccc4c(c3)OCO4)C1=C[C@H](C(C)(C)C)O[C@@H]2C | 2.49% (inactive) |
| COC(=O)Cc1nnn2c1[C@H](C)[C@H](c1ccccc1[N+](=O)[O-])OCC2 | 4.46% (inactive) |
| COCCCNC(=O)C[C@H]1C[C@@]2(C(=O)OC)C(=C[C@H](C(C)(C)C)O[C@@H]2C)N(Cc2ccc3c(c2)OCO3)C1=O | 2.5% (inactive) |
| CC(C)CNc1cccc2c1S(=O)(=O)N[C@H](CC(C)C)CO2 | 2.08% (inactive) |
| Cc1ccc2nc(N3C(=O)C(O)=C(C(=O)c4ccco4)C3c3cccc(O)c3)sc2c1 (stereo not drawn) | 28.5% (active) |
| CN[C@H]1C[C@H]2c3[nH]c4c(-c5ccccc5)cccc4c3CCN2C(=O)[C@H]1[C@H](C)O | 6.11% (inactive) |
| C#C[C@]1(O)CC[C@H]2[C@@H]3CCC4=CC(=O)CC[C@@H]4[C@H]3CC[C@@]21CC | -2.58% (inactive) and 25.1% (active) |
| CC(=O)c1ccc(S(=O)(=O)NCC2CCN(C(=O)C(=O)c3cccs3)CC2)cc1 | 0.05% (inactive) |
| COc1ccc(S(=O)(=O)Nc2ccc3c(c2)C(=O)N([C@H](C)CO)C[C@H](C)[C@@H](CN(C)C)OCCCC[C@H](C)O3)cc1 | 1.2% (inactive) |
| Cc1ccc2nc(SCC(=O)Nc3cccc4ccccc34)nc(=O)n2c1 | 8.63% (inactive) |
| COc1ccc(NC(=O)N(C)C[C@@H]2OCCCC[C@@H](C)Oc3ccc(NC(=O)NC4CCCCC4)cc3C(=O)N([C@H](C)CO)C[C@@H]2C)cc1 | -0.56% (inactive) |
| COc1ccc(N2CCN(C(c3cc4ccc(C)cc4[nH]c3=O)c3nnnn3C3CCCC3)CC2)cc1 (stereo not drawn) | 7.55% (inactive) |
| COC(=O)[C@]1(Cc2ccccc2)NC=C(C(=O)c2ccccc2)[C@@H]1c1cccc(OC)c1 | 1.68% (inactive) |

| Compound | inhibition |
| --- | --- |
| COC(=O)N1Cc2ccnnc2CC1c1ccccc1Br (stereo not drawn) | 0.38% (inactive) |
| Cc1ccc2nc(SCC(=O)N3CC(C)OC(C)C3)nc(=O)n2c1 (stereo not drawn) | 83.6% (active) |
| O=C1Nc2ccccc2C1=NN=Cc1ccco1 | 18.3% (inactive) |
| COc1ccc(C)cc1NC(=O)CSc1ccc(Cl)cc1 | -5.43% (inactive) |
| COC(=O)C1=C(C)N(Cc2ccccc2C(F)(F)F)C(=NCc2ccc(C(F)(F)F)cc2)NC1c1ccc(F)cc1 (stereo not drawn) | 16.5% (inactive) |
| Cc1cccc(OCC(O)CN2CCN(S(=O)(=O)c3ccc(C)cc3C)CC2)c1 (stereo not drawn) | 10.2% (inactive) |
| COc1cccc(CC(=O)N2CCN(C(=O)C(=O)c3cccc(C(F)(F)F)c3)CC2)c1 | -7.68% (inactive) |
| O=C(CN1CCN(c2ccccn2)CC1)NCc1cccs1 | 19.2% (inactive) |
| CCO[C@H]1OC(C(=O)N2CCCCCCC2)=C[C@@H](c2ccc(C(F)(F)F)cc2)[C@@H]1CCCO | 5.85% (inactive) |
| COC(=O)[C@]12C[C@H](CC(=O)NCc3cccc(C(F)(F)F)c3)C(=O)N(Cc3ccc4c(c3)OCO4)C1=C[C@H](COCc1ccccc1)O[C@@H]2C | 5.08% (inactive) |
| COCCNc1cc(-c2ccccc2)nc2cc(-c3cccc(F)c3)nn12 | 26.4% (active) |
| Cc1ccc2nc(SCC(=O)N3CCN(c4ccccc4)CC3)nc(=O)n2c1 | 22.7% (inactive) |
| COc1ccc(-c2cc3nc(NCCOc4ccccc4)ccn3n2)cc1 | 22.7% (inactive) |
| CC(C)n1c(=O)[nH]c2cc(C(=O)Nc3ccccc3)ccc21 | 9.47% (inactive) |
| CC(=O)c1cccc(-c2cnc3c(NC=O)cc(-c4ccccc4Oc4ccccc4)cn23)c1 | -2.03% (inactive) |
| COc1ccc(CNC(=O)C2CCN(C(=O)c3ccccc3)CC2)cc1 | -4.15% (inactive) |
| S=C(NCc1cccs1)Nc1ccc(Cl)cc1 | 28.2% (active) |
| O=C(NCc1ccccc1)[C@@H]1CCCN1C(=O)[C@H]1CCCN1C(=O)c1cccc(Cl)c1 | 9.96% (inactive) |
| Cc1cc(NCCc2c[nH]c3ccccc23)ccc1Oc1cccnc1 | 4.98% (inactive) |
| O=C(NCc1ccccc1)[C@H]1CCCN1C(=O)[C@H]1CCCN1C(=O)c1cc(F)cc(F)c1 | -2.81% (inactive) |
| CC(C)c1ccc(/C=C/C(=O)NCCCN2CCOCC2)cc1 | -5.51% (inactive) |
| CN(C)CCNC(=O)c1ccc(-c2cn3c(-c4ccc(Oc5ccccc5)cc4)cnc3cn2)cc1 | 40.4% (active) |
| Cc1cc2c(nc1C)CCCN2C | -0.08% (inactive) |
| C=CCSc1nnc(N2C(=O)C(O)=C(C(=O)c3ccco3)C2c2ccc(F)cc2)s1 (stereo not drawn) | -2.87% (inactive) |
| Cc1cc(C)c2[nH]c(=O)c(C(c3nnnn3Cc3ccc4c(c3)OCO4)N3CCCC3)cc2c1 (stereo not drawn) | 6.09% (inactive) |
| COc1ccc(C(CNC(=O)c2cccc(S(=O)(=O)Nc3ccccc3Cl)c2)N2CCOCC2)cc1 (stereo not drawn) | 27% (active) |

| Compound | inhibition |
| --- | --- |
| C=CCN=C1NC(c2cccc(C(F)(F)F)c2)C(C(=O)OC)=C(C)N1C (stereo not drawn) | -13.8% (inactive) |
| C[C@@H]1CN([C@H](C)CO)C(=O)CCCn2cc(nn2)CO[C@H]1CN(C)C(=O)Nc1ccc(N2CCCCC2)cc1 | -7.3% (inactive) |
| Cc1cc(C)cc(NC(=O)C2CCCN(S(=O)(=O)c3ccc4[nH]c(=O)ccc4c3)C2)c1 (stereo not drawn) | 27.2% (active) |
| CCOC(=O)c1ccc(NC(=O)c2c(N)n(C)c(=O)[nH]c2=O)cc1 | 11% (inactive) |
| COC(=O)[C@]12C[C@H](CC(=O)NCCc3ccccc3OC)C(=O)N(Cc3ccccc3)C1=C[C@H](C(C)C)O[C@@H]2C1CC1 | -5.59% (inactive) |
| CCC(=O)Nc1ccc2c(c1)nc(CCN1CCN(c3ccccn3)CC1)n2C | -11.6% (inactive) |
| COc1ccc(NC(=O)c2cn(-c3ccccc3)nc2SC)cc1 | 25.1% (active) |
| COc1ccc(C(CNC(=O)c2cccc(NS(=O)(=O)c3ccc(C)c(F)c3)c2)N2CCCC2)cc1 (stereo not drawn) | 16.5% (inactive) |
| COc1ccc(Cl)cc1NC(=O)Cn1nc(-c2ccc(C)cc2)n(C)c1=S | 41.6% (active) |
| CCCCOCC1CN(CCCC)S(=O)(=O)c2c(Oc3ccc(F)cc3)cccc2O1 (stereo not drawn) | -16.2% (inactive) |
| Nc1[nH]c(C(=O)c2ccccc2)c(-c2ccc(Cl)cc2Cl)c1C(=O)c1ccccc1 | -3.18% (inactive) |
| C[C@@H](CN1C2=NC[C@@H](Cc3ccccc3)N2C[C@H]1Cc1ccc(O)cc1)NC(=O)CCC1CCCCC1 | 6.99% (inactive) |
| CCc1cccc(NC(=O)C2CCCN(S(=O)(=O)c3ccc4[nH]c(=O)ccc4c3)C2)c1 (stereo not drawn) | -1.05% (inactive) |
| O=C(NCc1ccccc1)[C@@H]1CCCN1C(=O)[C@@H](NS(=O)(=O)c1ccc(F)cc1F)C1CCCCC1 | 2.51% (inactive) |
| CCn1c(SCc2cc(=O)n3ccsc3n2)nc2ccccc21 | 26.2% (active) |
| O=C(Nc1ccccc1)c1cc2ccccc2[nH]1 | -4.92% (inactive) |
| COc1ccc(NC(=O)CSc2nc(N)c(-c3ccccc3)c(=O)[nH]2)cc1 | 5.45% (inactive) |
| O=C(C(=O)N1CCC(CNC(=O)c2cccnc2Cl)CC1)c1cccs1 | 12.7% (inactive) |
| CSc1ccc(Oc2cccc3c2S(=O)(=O)N([C@H](C)c2ccccc2)C[C@@H](COCc2ccccc2)O3)cc1C | -6.49% (inactive) |
| COC(=O)C1=C(C)N(Cc2ccccc2C(F)(F)F)C(=NCC2CC2)NC1c1cccc(Cl)c1 (stereo not drawn) | -11.5% (inactive) |
| CCC(=C/c1sc2ccc3ccccc3c2[n+]1C)/C=C1\Sc2ccc3ccccc3c2N1C | 39.3% (active) |
| OC(c1ccccc1)(c1ccccc1)C1CCN(CCCOc2ccc(-c3ccsc3)cc2)CC1 | 15.6% (inactive) |
| C=CCN=C1NC(c2ccccc2)C(C(=O)OC)=C(C)N1Cc1ccc(C(F)(F)F)cc1 (stereo not drawn) | 7.52% (inactive) |
| Cc1noc(C)c1NC(=O)Nc1ccc2c(c1)C(=O)N([C@H](C)CO)C[C@H](C)[C@H](CN(C)Cc1ccncc1)OCCCC[C@@H](C)O2 | 7.37% (inactive) |
| O=C(NCCCN1CCOCC1)c1cnn2c(-c3ccccc3)cc(-c3ccccc3)nc12 | -2.5% (inactive) |
| COc1ccc(-c2ccc3c(n2)CCCN3S(=O)(=O)c2ccc(C)cc2)cc1 | -4.31% (inactive) |
